# Source: PubChem (The Scripps Research Institute Molecular Screening Center)
# OXTR potentiate: human OXTR potentiation | 0.061% of 320,000 active | activation, % at 3 µM | CHO-OTR cells, Fluo-8 calcium fluorescence, potentiator mode; 0% = oxytocin EC15, 100% = EC100 | P30559;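 active = activation above that plate's cutoff, the mean activation of tested compounds plus 3 SD, cut at about 6.6% in these data, passing the limit was not always enough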;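 also: 100% uses oxytocin at 75 nM as the full agonist control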
# Target sequence (P30559 whole entry, looked up): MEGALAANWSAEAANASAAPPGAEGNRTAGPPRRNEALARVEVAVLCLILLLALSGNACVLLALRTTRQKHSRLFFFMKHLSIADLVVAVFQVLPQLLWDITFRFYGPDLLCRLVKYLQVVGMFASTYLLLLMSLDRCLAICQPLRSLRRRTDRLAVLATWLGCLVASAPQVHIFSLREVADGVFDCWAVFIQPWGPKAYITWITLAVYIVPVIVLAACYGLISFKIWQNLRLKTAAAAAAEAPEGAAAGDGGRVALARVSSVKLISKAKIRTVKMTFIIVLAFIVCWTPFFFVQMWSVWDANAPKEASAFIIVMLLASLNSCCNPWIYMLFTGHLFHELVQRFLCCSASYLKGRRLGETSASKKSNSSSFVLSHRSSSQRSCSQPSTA
#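 Assay system: CHO cell line stably expressing human OTR | Also added: Oxytocin at about EC15, sub-maximal agonist stimulus | Times: Compound 6 min at room temperature before oxytocin, 100 s read | Measured by: Fluo-8 intracellular calcium fluorescence, ex 470-495, em 515-575 nm | Controls: EC15 oxytocin alone as 0%, 75 nM oxytocin as 100%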
# V1aR counter: activates human V1a receptor in oxytocin agonist counter-screen; P37288; CHO-V1R cells, Fluo-8 calcium fluorescence, agonist mode; 0% DMSO, 100% 3 nM vasopressin; activation, % at 3 µM; 0.25% of 320,000 active; AID 2797;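 active = activation above the mean activation of all tested compounds plus 3 SD, per screening run, cut at about 20% in these data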;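 also: signal is peak over basal fluorescence ratio across a 100 second FLIPR read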
# OXTR agonist: activates the human oxytocin receptor | activation, % at 3 µM | AID 2435 | P30559 | 0.32% of 320,000 active | CHO-OTR cells, Fluo-8 calcium fluorescence; normalized: DMSO 0%, oxytocin 100%;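 active = activation above the mean of all tested compounds plus 3 SD, cutoff set per screening run, cut at about 20% in these data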;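 also: peak over basal fluorescence ratio from a 100 s FLIPR kinetic read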
# TRPML3 agonist: human mucolipin-3 channel agonism; Q8TDD5; HEK293 TRPML3-YFP, Fluo-8 calcium fluorescence; 100% = the carbachol control signal; activation, % at 3 µM; 0.29% of 220,000 active; AID 1448;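 active = activation above its plate's cutoff, the mean activation of the plate's test wells plus 3 SD, cut at about 12% in these data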;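 also: 0% = DMSO only wells and 100% = carbachol wells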
#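 Test system: TRPML3-YFP stable HEK293 cells. Doses: single point at 3 µM. Incubation: dye loading 1 h 37 °C then 30 min ambient, 125 s read. Signal: Fluo-8 calcium dye fluorescence, ex 470-495, em 515-575 nm. Measure: percent activation from peak-to-basal fluorescence ratio, scaled between DMSO and carbachol.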
# TRPN1 ag: agonists of zebrafish TRPN1 channel. HEK293 zebrafish TRPN1-YFP, Fluo-8 calcium fluorescence; 100% = response to 87 µM carbachol. activation, % at 3 µM. AID 1424. 0.18% of 220,000 active;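 active = activation above its plate's cutoff, the mean activation of test wells on that plate plus 3 SD, cut at about 19% in these data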;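 also: 0% = DMSO alone and 100% = 87 µM carbachol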
#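 Assay system: Zebrafish TRPN1-YFP in HEK293 cells | Incubation: Dye loading 1 h at 37 °C, then 30 min room temperature | Measured by: Kinetic Fluo-8 fluorescence, ex 470-495, em 515-575 nm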
# TRPN1 counter: counter-screen for TRPML3 agonists: agonists of zebrafish TRPN1 channel | 10% of 310 active | shares compounds with TRPML3 agonist | activation, % at 3 µM | AID 1525 | HEK293 zebrafish TRPN1-YFP, Fluo-8 calcium fluorescence; scaled: carbachol wells 100%, DMSO wells 0%;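 active = mean activation over replicates above a set limit taken from the earlier TRPN1 channel primary screen, cut at about 19% in these data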;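 also: 100% = carbachol and 0% = 0.3% DMSO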
# TRPML3 confirm: confirmation of human TRPML3 channel agonists; shares compounds with TRPML3 agonist; activation, % at 3 µM; 80% of 310 active; HEK293 TRPML3-YFP, Fluo-8 calcium fluorescence; 100% set by carbachol, 0% by DMSO;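 active = activation above a set limit derived from the earlier primary screen, cut at about 12% in these data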
# OXTR ag confirm: confirmation of human oxytocin receptor agonists. shares compounds with OXTR agonist. CHO-OTR cells, Fluo-8 calcium fluorescence, agonist. activation, % at 3 µM. 20% of 390 active;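 active = mean activation above about 20% derived from the earlier single-dose screen, limit read from the data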;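 also: peak over minimum fluorescence ratio per well during a 100 second FLIPR read; 0% = DMSO alone and 100% = oxytocin high control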
# V1R ag counter 3x: counter-screen for oxytocin receptor agonists: V1a receptor agonists; shares compounds with OXTR agonist; activation, % at 3 µM; CHO-V1R cells, Fluo-8 calcium fluorescence, agonist; 10% of 390 active;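 active = mean activation over triplicate exceeds the hit threshold set in the earlier primary screen, cut at about 20% in these data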;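 also: peak over basal fluorescence ratio within a 100 second read; 0% = DMSO alone and 100% = 3 nM vasopressin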
# OXTR pot confirm: confirmation of human oxytocin receptor potentiators; AID 434985; 180 tested, under 10 active; shares compounds with OXTR potentiate; CHO-OTR cells, Fluo-8 calcium fluorescence, potentiation; scaled from low-dose to maximal oxytocin; activation, % at 3 µM;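 active = mean percent activation over triplicates above a cutoff set from solvent-only control plates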;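 also: compounds tested in the presence of an EC15 dose of oxytocin; 0% = EC15 oxytocin with DMSO and 100% = EC100 oxytocin with DMSO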
# V1aR agonist cf: human V1a receptor agonism, confirmation. shares compounds with V1aR counter. CHO-V1R cells, Fluo-8 calcium fluorescence, agonist. activation, % at 3 µM. 20% of 180 active. AID 434964;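 active = average activation exceeds primary screen hit cutoff, cut at about 21% in these data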;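 also: peak over basal fluorescence ratio during a 100 s FLIPR read; 0% = DMSO only wells and 100% = 3 nM vasopressin wells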
# OXTR counter: activates oxytocin receptor in V1a agonist counter-screen. 10% of 180 active. CHO-OTR cells, Fluo-8 calcium fluorescence. activation, % at 3 µM. shares compounds with V1aR counter;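 active = mean activation over three repeats above the cutoff from the earlier oxytocin receptor agonist screen, cut at about 20% in these data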;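 also: peak over minimum fluorescence ratio within a 100 second FLIPR read; 0% = DMSO only wells and 100% = oxytocin high control wells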
# An asterisk follows results filed as active; · = no result given. This is a sample that favours compounds with a hit; in the whole collection about 0.58% have one here.
SMILES,OXTR potentiate,V1aR counter,OXTR agonist,TRPML3 agonist,TRPN1 ag,others
CN1C(C(=O)N2CCC3(CC2)OCCO3)=CC(c2ccc(F)cc2)=NS1(=O)=O,-3.3,3.0,2.5,·,·,
Cn1c(O)c(C=Nc2ccc(Br)cc2)c(=O)n(C)c1=O,7.5,1.1,-0.1,·,·,
Cc1cccc(-n2c(O)c(/C=C/C=Nc3ccccc3)c(=O)[nH]c2=O)c1,-7.5,11.8,23.3*,7.4,7.1,OXTR ag confirm=25.6*;V1R ag counter 3x=35.4*
CC(C(=O)Nc1ccc(Br)cc1C(=O)c1ccccc1)N1CCCCC1 (stereo not drawn),11.9*,-1.2,-2.0,-0.8,-1.2,
CC1(C)CN=C(Nc2ccc(F)c(F)c2)S1,-7.6,13.1,4.8,0.4,0.5,
Nc1ccc2ccc3cccc[n+]3c2c1,-16.2,92.4*,38.2*,·,·,
CCCCn1c(O)c(C(C)=Nc2ccc3c(c2)CCC3)c(=O)[nH]c1=O,-5.4,0.7,-2.1,0.6,0.9,
CCCCn1c(O)c(C=NC2CC3CCC2(C)C3(C)C)c(=O)[nH]c1=O (stereo not drawn),-10.9,-1.0,-2.6,-0.5,-0.6,
O=[N+]([O-])c1ccc(NCc2ccccc2)c2nonc12,-17.2,691.5*,692.8*,215.7*,332.1*,
Cc1cc2c(C(F)(F)F)cc(=O)oc2c2c1NCCC2,-1.0,8.8,4.5,1.9,2.3,
O=[N+]([O-])c1ccc(N2CCCCCC2)c2nonc12,-26.5,534.2*,412.8*,·,·,
CC(=O)C1C2c3ccccc3O[C@@]1(C)N=c1s/c(=C/c3ccoc3)c(=O)n12 (stereo partly drawn),-4.6,1.2,-0.3,0.5,1.0,
CC1(C)CN=C(Nc2ccc(F)c(Cl)c2)S1,-13.8,27.0*,16.4,0.4,0.1,
CN1C(=O)C(=Cc2sc(=O)n(-c3ccccc3)c2N2CCCCC2)C(=O)N(C)C1=O,·,·,·,9.1,29.1*,
Cc1ccc(C(=O)c2cc(Br)ccc2N)cc1,-5.4,-0.8,-0.9,0.1,-1.9,
COc1cc(C(C)=O)ccc1OC(=O)N(C)c1ccccc1,-4.2,0.9,0.5,·,·,
COc1ccc2[nH]c(C)c(CCNCc3cc(OC)c(OC)c(OC)c3)c2c1,-20.9,-0.1,1.4,0.7,-1.0,
COc1ccc(CNCCc2c(C)[nH]c3ccc(OC(F)(F)F)cc23)c(OC)c1,-23.3,41.0*,40.6*,·,·,
O=[N+]([O-])c1ccc(C2[C@H]3C(c4ccccc4)=NC4(CCCCC4)N23)cc1 (stereo partly drawn),-1.7,3.4,-1.6,0.6,0.7,
O=[N+]([O-])c1ccc(NCc2ccc(Cl)cc2)c2ccncc12,0.2,4.1,2.0,·,·,
CCCc1c(C)nc(SCC(=O)C(C)(C)C)nc1OC(=O)N(C)C,-2.1,2.8,-2.4,0.6,0.1,
C/C=C(\C)C(=O)OC1C(C)=C2C(C1OC(=O)CCCCC)C(C)(OC(C)=O)CC(OC(=O)CCC)C1(O)C2OC(=O)C1(C)O (stereo not drawn),-11.1,65.2*,62.3*,·,·,
C[C@]12C[C@H](O)[C@@H](O)CC1=CCC1C2CC[C@@]2(C)C1CC[C@@H]2O (stereo partly drawn),0.9,0.4,2.6,·,·,
O=c1cc(C(F)(F)F)c2cc3c4c(c2o1)CCCN4CCC3,-18.0,152.2*,168.9*,7.9,11.1,
Cn1c(O)c(/C=C/C=Nc2ccccc2)c(=O)n(C)c1=S,-18.8,47.4*,93.0*,5.6,4.7,
SMILES,OXTR potentiate,V1aR counter,OXTR agonist,TRPML3 agonist,TRPN1 ag,others
COc1ccc(CN2C(=O)NC(=O)/C(=C/c3cc(OC)c(OC)c(OC)c3)C2=O)cc1,-4.6,-0.2,1.0,0.8,1.5,
C=CCn1c(O)c(C(CC)=Nc2cccc(C(=O)O)c2)c(=O)[nH]c1=O,-6.0,22.1*,1.1,0.4,1.0,V1aR agonist cf=-0.1;OXTR counter=-0.6
O=C1NC(=O)C(=C/C=C/c2coc3ccc(Br)cc3c2=O)C(=O)N1,-22.8,17.2,39.6*,5.6,11.0,
Cc1cc(C)cc(NC2=NCCCS2)c1,-11.0,1.3,-0.8,0.8,-0.3,
COc1ccc(CN2C(=O)NC(=O)/C(=C/c3ccoc3)C2=O)cc1,-22.3,33.4*,16.9,11.3,18.0,V1aR agonist cf=0.7;OXTR counter=0.9
CN1/C(=C\C=C2C(=O)NC(=S)NC2=O)C(C)(C)c2ccccc21,·,·,·,31.5*,57.4*,
COP(=S)(OC)c1c(C)nn(CCC#N)c1NC(=O)c1ccc(Cl)cc1,-1.7,1.1,0.6,·,·,
COC(=O)C1=CCCN(C)C1,-3.3,0.8,0.5,19.8*,5.9,TRPN1 counter=11.6;TRPML3 confirm=45.8*
O=C1NC(=O)C(=Cc2csc3ccccc23)C(=O)N1,-16.3,0.6,24.0*,-0.1,2.3,
CCOc1ccc(-n2c(O)c(C=NCCN(CC)CC)c(=O)[nH]c2=O)cc1,13.2*,0.4,2.9,1.2,-1.4,OXTR pot confirm=-6.5
COC(=O)C1=C(c2ccc(Cl)c(C(F)(F)F)c2)C[C@@H]2CC[C@H]1N2C(=O)NCCOc1ccc(OC)cc1,-5.9,0.7,-1.9,·,·,
